The results in this text go back to ChEMBL document CHEMBL1255391, “Rates and mechanisms of resistance development in Mycobacterium tuberculosis to a novel diarylquinoline ATP synthase inhibitor” (2010).

What all share (assay type): functional
In test [1] the test system is Mycobacterium tuberculosis. The test can be described thus: Antimicrobial activity against drug-susceptible Mycobacterium tuberculosis H37Rv expressing wild type atpE Ala63Pro mutant selected after 30 times MIC drug exposure. Summed up:
(§1)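 Each resistant mutant clone (one colony picked per independent fluctuation culture selected on drug agar) is suspended in PBS, sonicated and applied by 96-pin replicator. Nonselective and rifampin control plates are included. Plates are read after 4 weeks; MIC is the lowest concentration with no visible growth.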

The test system of test [2] is Mycobacterium tuberculosis. Briefly: Antimicrobial activity against multidrug-resistant Mycobacterium tuberculosis isolate 2 expressing atpE Glu61Asp mutant selected after 10 times MIC drug exposure. The method in brief: as §1
Test [3] deals with Mycobacterium tuberculosis. Briefly: Antimicrobial activity against multidrug-resistant Mycobacterium tuberculosis isolate 3 expressing wild type atpE and ATP synthase selected after 10 times MIC drug exposure. Summed up: as §1
The subject of test [4] is Mycobacterium tuberculosis. Briefly: Antimicrobial activity against drug-susceptible Mycobacterium tuberculosis isolate 6 expressing wild type atpE Glu61Asp mutant selected after 30 times MIC drug exposure. Summed up:
as §1

Test [5] concerns Mycobacterium tuberculosis. The test can be described thus: Antimicrobial activity against multidrug-resistant Mycobacterium tuberculosis isolate 5 expressing wild type atpE Ile66Met mutant selected after 30 times MIC drug exposure. Summed up: as §1
Test [6] has as its system Mycobacterium tuberculosis. Briefly: Antimicrobial activity against drug-susceptible Mycobacterium tuberculosis isolate 6 expressing wild type atpE Ala63Pro mutant selected after 30 times MIC drug exposure. Summed up: as §1
In test [7] the test system is Mycobacterium tuberculosis. Briefly: Antimicrobial activity against multidrug-resistant Mycobacterium tuberculosis isolate 2 expressing atpE Ala28Val mutant selected after 10 times MIC drug exposure. Summed up:
as §1

The test system of test [8] is Mycobacterium tuberculosis. Briefly: Antimicrobial activity against multidrug-resistant Mycobacterium tuberculosis isolate 2 expressing wild type atpE selected after 10 times MIC drug exposure. The method in brief:
as §1

In test [9] the test system is Mycobacterium tuberculosis. The test can be described thus: Antimicrobial activity against drug-susceptible Mycobacterium tuberculosis isolate 4 expressing wild type atpE Glu61Asp mutant selected after 10 times MIC drug exposure. The method in brief:
as §1

Test [10] concerns Mycobacterium tuberculosis. The test can be described thus: Antimicrobial activity against multidrug-resistant Mycobacterium tuberculosis isolate 5 expressing wild type atpE selected after 10 times MIC drug exposure. The method in brief:
as §1

The subject of test [11] is Mycobacterium tuberculosis. Briefly: Antimicrobial activity against drug-susceptible Mycobacterium tuberculosis isolate 4 expressing wild type atpE Glu61Asp mutant selected after 30 times MIC drug exposure. The method in brief: as §1
Test [12] deals with Mycobacterium tuberculosis. Briefly: Antimicrobial activity against multidrug-resistant Mycobacterium tuberculosis isolate 3 expressing wild type atpE selected after 30 times MIC drug exposure. Summed up: as §1
For test [13], the system named is Mycobacterium tuberculosis. The test can be described thus: Antimicrobial activity against multidrug-resistant Mycobacterium tuberculosis isolate 3 expressing wild type atpE selected after 10 times MIC drug exposure. The method in brief:
as §1

Test [14] relates to Mycobacterium tuberculosis. The test can be described thus: Antimicrobial activity against drug-susceptible Mycobacterium tuberculosis isolate 4 expressing wild type atpE Asp28Pro mutant selected after 10 times MIC drug exposure. Summed up:
as §1

The subject of test [15] is Mycobacterium tuberculosis. Briefly: Antimicrobial activity against multidrug-resistant Mycobacterium tuberculosis isolate 1 expressing wild type atpE selected after 10 times MIC drug exposure. Summed up: as §1
Test [16] has as its system Mycobacterium tuberculosis. The test can be described thus: Antimicrobial activity against multidrug-resistant Mycobacterium tuberculosis H37Rv.
The subject of test [17] is Mycobacterium tuberculosis. The test can be described thus: Antimicrobial activity against multidrug-resistant Mycobacterium tuberculosis isolate 3 expressing wild type atpE and F0 operon selected after 30 times MIC drug exposure. Summed up:
as §1

Test [18] relates to Mycobacterium tuberculosis. The test can be described thus: Antimicrobial activity against multidrug-resistant Mycobacterium tuberculosis isolate 1 expressing atpE Glu61Asp mutant selected after 10 times MIC drug exposure. The method in brief: as §1
The test system of test [19] is Mycobacterium tuberculosis. The test can be described thus: Antimicrobial activity against multidrug-resistant Mycobacterium tuberculosis isolate 5 expressing wild type atpE Ala63Pro mutant selected after 10 times MIC drug exposure. Summed up:
as §1

Test [20] concerns Mycobacterium tuberculosis. Briefly: Antimicrobial activity against multidrug-resistant Mycobacterium tuberculosis isolate 3 expressing wild type atpE and F0 operon selected after 10 times MIC drug exposure. Summed up:
as §1

The test system of test [21] is Mycobacterium tuberculosis. Briefly: Antimicrobial activity against multidrug-resistant Mycobacterium tuberculosis isolate 5 expressing wild type atpE and F0 operon selected after 10 times MIC drug exposure. The method in brief:
as §1

Test [22] deals with Mycobacterium tuberculosis. The test can be described thus: Antimicrobial activity against multidrug-resistant Mycobacterium tuberculosis isolate 1 expressing atpE Glu63Asp mutant selected after 30 times MIC drug exposure. The method in brief:
as §1

One may read the MIC as the lowest concentration found to suppress growth. A low value points to inhibition by little substance.

Each structure is given as a SMILES string. In brackets after ≈: the same amount, converted by molar mass.

With `COc1nc2ccc(Br)cc2cc1[C@@H](c1ccccc1)[C@@](O)(CCN(C)C)c1cccc2ccccc12` [BEDAQUILINE], the MIC was determined as 3.84 µg/mL (≈ 6.91 µM) in test [1]; 0.24 µg/mL (≈ 0.432 µM) in [2]; 0.9 µg/mL (≈ 1.62 µM) in test [3]; 0.48 µg/mL (≈ 0.864 µM) in test [4]; 0.9 µg/mL (≈ 1.62 µM) in test [5]; 0.9 µg/mL (≈ 1.62 µM) in [6]. The MIC amounted to 0.48 µg/mL (≈ 0.864 µM) in test [7]; 0.12 µg/mL (≈ 0.216 µM) in test [8]; 0.96 µg/mL (≈ 1.73 µM) in test [9]; 0.12 µg/mL (≈ 0.216 µM) in test [10]; 0.48 µg/mL (≈ 0.864 µM) in test [11]; 0.48 µg/mL (≈ 0.864 µM) in test [12]. Further, the MIC in test [13] was 0.9 µg/mL (≈ 1.62 µM); in test [14], 0.3 µg/mL (≈ 0.54 µM); in test [15], 0.12 µg/mL (≈ 0.216 µM); in test [16] it was 0.03 µg/mL (≈ 0.054 µM); in test [17] it was 0.9 µg/mL (≈ 1.62 µM); in [18] it was 0.48 µg/mL (≈ 0.864 µM). The MIC in test [19] amounted to 0.24 µg/mL (≈ 0.432 µM); in [20], 0.9 µg/mL (≈ 1.62 µM); in [21] it was 0.48 µg/mL (≈ 0.864 µM); in test [22], 1.92 µg/mL (≈ 3.46 µM).
